Active and inactive are the calls of the source. The calls are words filed in the database; no cut-off is given here.
Experiments:
[1] = Inhibition of PKC-mediated phosphorylation of Ser744/748
[2] = biological target: T1, Serine/threonine-protein kinase D1 (Homo sapiens, UniProt Q15139); assay: Inhibition of PKD1 by TR-FRET assay
T1 sequence (Q15139 whole entry): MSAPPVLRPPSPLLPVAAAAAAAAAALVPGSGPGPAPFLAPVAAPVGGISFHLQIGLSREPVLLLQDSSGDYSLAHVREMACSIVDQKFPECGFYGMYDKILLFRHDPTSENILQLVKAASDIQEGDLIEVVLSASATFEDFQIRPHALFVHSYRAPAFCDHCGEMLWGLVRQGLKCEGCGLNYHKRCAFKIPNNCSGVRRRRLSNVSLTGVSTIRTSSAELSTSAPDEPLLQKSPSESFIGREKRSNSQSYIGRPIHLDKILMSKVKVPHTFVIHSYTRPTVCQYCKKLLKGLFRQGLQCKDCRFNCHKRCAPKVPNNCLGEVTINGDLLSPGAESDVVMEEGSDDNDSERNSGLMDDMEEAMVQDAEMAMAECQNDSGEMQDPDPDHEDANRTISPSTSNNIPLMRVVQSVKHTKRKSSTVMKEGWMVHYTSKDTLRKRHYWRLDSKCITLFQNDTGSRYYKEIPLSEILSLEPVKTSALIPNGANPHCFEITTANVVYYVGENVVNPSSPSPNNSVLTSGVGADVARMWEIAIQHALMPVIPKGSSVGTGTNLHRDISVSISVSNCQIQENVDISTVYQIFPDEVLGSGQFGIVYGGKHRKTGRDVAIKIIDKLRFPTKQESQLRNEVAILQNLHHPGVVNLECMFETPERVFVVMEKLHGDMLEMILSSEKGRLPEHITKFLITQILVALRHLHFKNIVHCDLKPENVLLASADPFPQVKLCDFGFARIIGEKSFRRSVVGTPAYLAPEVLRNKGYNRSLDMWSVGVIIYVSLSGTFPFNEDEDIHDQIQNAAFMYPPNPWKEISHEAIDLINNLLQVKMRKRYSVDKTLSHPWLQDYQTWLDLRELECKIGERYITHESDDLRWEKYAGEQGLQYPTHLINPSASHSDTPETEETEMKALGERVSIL
Method in brief: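 Full-length wild-type PKD1 expressed and purified from Sf9 cells, 0.2 μg/mL, in 35 mM Tris-HCl pH 7.5, 5 mM MgCl2, 0.02% Tween-20, 20 μM ATP, 1 mM DTT. Reaction started with 2 μM biotinylated syntide-2 and run 50 min at room temperature. Stopped with EDTA plus europium anti-rabbit IgG, anti-phospho-syntide-2 antibody and streptavidin-APC. LANCE TR-FRET 665/615 ratio read after 1 h. 11-point curves in triplicate gave IC50.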

[3] = Clearance in Sprague-Dawley rat at 2 mg/kg, iv and 5 mg/kg, po; format: ADME, organism-based; conditions: in vivo
Method in brief: (§1)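 Rats dosed iv 2 mg/kg (n = 2) or po 5 mg/kg (n = 3) in 10% NMP, 10% Cremophor, 80% pH 4.63 buffer. PK parameters derived from iv dosing, reported as mean ± SD.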

[4] = Volume of distribution at steady state in Sprague-Dawley rat at 2 mg/kg, iv and 5 mg/kg, po; format: ADME, organism-based; conditions: in vivo, read-out: Vdss; method in brief: as §1
[5] = Half life in rats after 2 mg/kg intravenous dose; format: ADME, organism-based; parameters: dose 2 mg/kg, route intravenous; conditions: Sprague-Dawley, rat, in vivo; method in brief: as §1
[6] = biological target: Calcium/calmodulin-dependent protein kinase type 1D (Homo sapiens) (UniProt Q8IU85); assay: Inhibition of CaMK1delta; conditions: concentration not given here
Method in brief: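 Selectivity screen run externally (Invitrogen SelectScreen). Percent inhibition measured at 1 μM compound, mean of 2 measurements.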

[7] = biological target: T2, Protein kinase C epsilon type (Homo sapiens) (UniProt Q02156); assay: Inhibition of PKCepsilon; conditions: concentration not given here
T2 sequence (whole entry): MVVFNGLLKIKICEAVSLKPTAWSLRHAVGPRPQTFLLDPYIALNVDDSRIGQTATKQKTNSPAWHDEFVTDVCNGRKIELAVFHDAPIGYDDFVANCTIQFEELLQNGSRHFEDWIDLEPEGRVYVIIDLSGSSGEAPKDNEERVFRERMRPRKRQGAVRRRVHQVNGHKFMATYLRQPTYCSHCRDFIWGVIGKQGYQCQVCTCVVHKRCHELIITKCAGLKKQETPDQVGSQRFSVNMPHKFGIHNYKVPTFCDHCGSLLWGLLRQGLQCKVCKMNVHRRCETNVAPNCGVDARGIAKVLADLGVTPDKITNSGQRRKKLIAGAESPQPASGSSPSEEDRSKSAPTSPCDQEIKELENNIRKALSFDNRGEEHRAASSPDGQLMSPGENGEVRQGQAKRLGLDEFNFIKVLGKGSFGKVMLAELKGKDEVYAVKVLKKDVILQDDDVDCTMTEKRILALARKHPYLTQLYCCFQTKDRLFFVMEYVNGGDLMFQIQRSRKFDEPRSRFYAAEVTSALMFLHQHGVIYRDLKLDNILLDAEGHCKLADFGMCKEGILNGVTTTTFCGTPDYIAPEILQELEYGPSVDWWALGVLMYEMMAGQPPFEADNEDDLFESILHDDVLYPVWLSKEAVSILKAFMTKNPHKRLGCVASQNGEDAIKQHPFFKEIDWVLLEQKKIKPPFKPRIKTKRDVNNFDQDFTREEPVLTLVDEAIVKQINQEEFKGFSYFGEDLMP

[8] = Inhibition of alpha1 adrenoceptor
[9] = biological target: Beta-1 adrenergic receptor (Homo sapiens, UniProt P08588); assay: Inhibition of beta-1 adrenoceptor
[10] = AUC (0 to 8 hrs) in Dahl salt-sensitive rat at 50 mg/kg, sc; format: ADME, organism-based; parameters: time < 8 hr, dose 50 mg/kg, route subcutaneous; conditions: plasma
Method in brief: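 Dahl salt-sensitive rats given 50 mg/kg sc in 10% 1 N HCl, 90% Captisol in pH buffer (10%). Plasma exposure followed over time to give AUC.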

Rattus norvegicus = assay: Antihypertensive activity in thoracic aortic banded Sprague-Dawley rat assessed as inhibition of cardia hypertrophy at 5 mg/kg, sc; format: functional, organism-based; parameters: dose 5 mg/kg; conditions: Aorta
Method in brief: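 Rats fitted with an aortic occlusion cuff or given sham surgery. Dosed 5 mg/kg/day sc in acidified captisol, or vehicle, for 2 weeks. End-point cardiac performance assessed by ultrasound and hemodynamics by direct catheterization.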

Pkd1 (Rattus norvegicus) = Pkd1 (Rattus norvegicus) (UniProt Q9ERV0); assay: Inhibition of PKD1 in rat ventricular myosyte assessed as inhibition of HDAC5 neuclear export
Method in brief: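 Neonatal rat ventricular myocytes infected with adenovirus encoding GFP-HDAC5 and plated on gelatin-coated wells. Cells exposed to compound and stimulated with PGF2α for 2 h, then fixed. Cytoplasmic versus nuclear GFP intensity quantified by high-content imaging.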

Plasma = assay: Drug level in Dahl salt-sensitive rat plasma at 5 mg/kg, sc qd; conditions: in vivo

Pkd1 (Rattus norvegicus), sequence (Q9ERV0 as listed by the source): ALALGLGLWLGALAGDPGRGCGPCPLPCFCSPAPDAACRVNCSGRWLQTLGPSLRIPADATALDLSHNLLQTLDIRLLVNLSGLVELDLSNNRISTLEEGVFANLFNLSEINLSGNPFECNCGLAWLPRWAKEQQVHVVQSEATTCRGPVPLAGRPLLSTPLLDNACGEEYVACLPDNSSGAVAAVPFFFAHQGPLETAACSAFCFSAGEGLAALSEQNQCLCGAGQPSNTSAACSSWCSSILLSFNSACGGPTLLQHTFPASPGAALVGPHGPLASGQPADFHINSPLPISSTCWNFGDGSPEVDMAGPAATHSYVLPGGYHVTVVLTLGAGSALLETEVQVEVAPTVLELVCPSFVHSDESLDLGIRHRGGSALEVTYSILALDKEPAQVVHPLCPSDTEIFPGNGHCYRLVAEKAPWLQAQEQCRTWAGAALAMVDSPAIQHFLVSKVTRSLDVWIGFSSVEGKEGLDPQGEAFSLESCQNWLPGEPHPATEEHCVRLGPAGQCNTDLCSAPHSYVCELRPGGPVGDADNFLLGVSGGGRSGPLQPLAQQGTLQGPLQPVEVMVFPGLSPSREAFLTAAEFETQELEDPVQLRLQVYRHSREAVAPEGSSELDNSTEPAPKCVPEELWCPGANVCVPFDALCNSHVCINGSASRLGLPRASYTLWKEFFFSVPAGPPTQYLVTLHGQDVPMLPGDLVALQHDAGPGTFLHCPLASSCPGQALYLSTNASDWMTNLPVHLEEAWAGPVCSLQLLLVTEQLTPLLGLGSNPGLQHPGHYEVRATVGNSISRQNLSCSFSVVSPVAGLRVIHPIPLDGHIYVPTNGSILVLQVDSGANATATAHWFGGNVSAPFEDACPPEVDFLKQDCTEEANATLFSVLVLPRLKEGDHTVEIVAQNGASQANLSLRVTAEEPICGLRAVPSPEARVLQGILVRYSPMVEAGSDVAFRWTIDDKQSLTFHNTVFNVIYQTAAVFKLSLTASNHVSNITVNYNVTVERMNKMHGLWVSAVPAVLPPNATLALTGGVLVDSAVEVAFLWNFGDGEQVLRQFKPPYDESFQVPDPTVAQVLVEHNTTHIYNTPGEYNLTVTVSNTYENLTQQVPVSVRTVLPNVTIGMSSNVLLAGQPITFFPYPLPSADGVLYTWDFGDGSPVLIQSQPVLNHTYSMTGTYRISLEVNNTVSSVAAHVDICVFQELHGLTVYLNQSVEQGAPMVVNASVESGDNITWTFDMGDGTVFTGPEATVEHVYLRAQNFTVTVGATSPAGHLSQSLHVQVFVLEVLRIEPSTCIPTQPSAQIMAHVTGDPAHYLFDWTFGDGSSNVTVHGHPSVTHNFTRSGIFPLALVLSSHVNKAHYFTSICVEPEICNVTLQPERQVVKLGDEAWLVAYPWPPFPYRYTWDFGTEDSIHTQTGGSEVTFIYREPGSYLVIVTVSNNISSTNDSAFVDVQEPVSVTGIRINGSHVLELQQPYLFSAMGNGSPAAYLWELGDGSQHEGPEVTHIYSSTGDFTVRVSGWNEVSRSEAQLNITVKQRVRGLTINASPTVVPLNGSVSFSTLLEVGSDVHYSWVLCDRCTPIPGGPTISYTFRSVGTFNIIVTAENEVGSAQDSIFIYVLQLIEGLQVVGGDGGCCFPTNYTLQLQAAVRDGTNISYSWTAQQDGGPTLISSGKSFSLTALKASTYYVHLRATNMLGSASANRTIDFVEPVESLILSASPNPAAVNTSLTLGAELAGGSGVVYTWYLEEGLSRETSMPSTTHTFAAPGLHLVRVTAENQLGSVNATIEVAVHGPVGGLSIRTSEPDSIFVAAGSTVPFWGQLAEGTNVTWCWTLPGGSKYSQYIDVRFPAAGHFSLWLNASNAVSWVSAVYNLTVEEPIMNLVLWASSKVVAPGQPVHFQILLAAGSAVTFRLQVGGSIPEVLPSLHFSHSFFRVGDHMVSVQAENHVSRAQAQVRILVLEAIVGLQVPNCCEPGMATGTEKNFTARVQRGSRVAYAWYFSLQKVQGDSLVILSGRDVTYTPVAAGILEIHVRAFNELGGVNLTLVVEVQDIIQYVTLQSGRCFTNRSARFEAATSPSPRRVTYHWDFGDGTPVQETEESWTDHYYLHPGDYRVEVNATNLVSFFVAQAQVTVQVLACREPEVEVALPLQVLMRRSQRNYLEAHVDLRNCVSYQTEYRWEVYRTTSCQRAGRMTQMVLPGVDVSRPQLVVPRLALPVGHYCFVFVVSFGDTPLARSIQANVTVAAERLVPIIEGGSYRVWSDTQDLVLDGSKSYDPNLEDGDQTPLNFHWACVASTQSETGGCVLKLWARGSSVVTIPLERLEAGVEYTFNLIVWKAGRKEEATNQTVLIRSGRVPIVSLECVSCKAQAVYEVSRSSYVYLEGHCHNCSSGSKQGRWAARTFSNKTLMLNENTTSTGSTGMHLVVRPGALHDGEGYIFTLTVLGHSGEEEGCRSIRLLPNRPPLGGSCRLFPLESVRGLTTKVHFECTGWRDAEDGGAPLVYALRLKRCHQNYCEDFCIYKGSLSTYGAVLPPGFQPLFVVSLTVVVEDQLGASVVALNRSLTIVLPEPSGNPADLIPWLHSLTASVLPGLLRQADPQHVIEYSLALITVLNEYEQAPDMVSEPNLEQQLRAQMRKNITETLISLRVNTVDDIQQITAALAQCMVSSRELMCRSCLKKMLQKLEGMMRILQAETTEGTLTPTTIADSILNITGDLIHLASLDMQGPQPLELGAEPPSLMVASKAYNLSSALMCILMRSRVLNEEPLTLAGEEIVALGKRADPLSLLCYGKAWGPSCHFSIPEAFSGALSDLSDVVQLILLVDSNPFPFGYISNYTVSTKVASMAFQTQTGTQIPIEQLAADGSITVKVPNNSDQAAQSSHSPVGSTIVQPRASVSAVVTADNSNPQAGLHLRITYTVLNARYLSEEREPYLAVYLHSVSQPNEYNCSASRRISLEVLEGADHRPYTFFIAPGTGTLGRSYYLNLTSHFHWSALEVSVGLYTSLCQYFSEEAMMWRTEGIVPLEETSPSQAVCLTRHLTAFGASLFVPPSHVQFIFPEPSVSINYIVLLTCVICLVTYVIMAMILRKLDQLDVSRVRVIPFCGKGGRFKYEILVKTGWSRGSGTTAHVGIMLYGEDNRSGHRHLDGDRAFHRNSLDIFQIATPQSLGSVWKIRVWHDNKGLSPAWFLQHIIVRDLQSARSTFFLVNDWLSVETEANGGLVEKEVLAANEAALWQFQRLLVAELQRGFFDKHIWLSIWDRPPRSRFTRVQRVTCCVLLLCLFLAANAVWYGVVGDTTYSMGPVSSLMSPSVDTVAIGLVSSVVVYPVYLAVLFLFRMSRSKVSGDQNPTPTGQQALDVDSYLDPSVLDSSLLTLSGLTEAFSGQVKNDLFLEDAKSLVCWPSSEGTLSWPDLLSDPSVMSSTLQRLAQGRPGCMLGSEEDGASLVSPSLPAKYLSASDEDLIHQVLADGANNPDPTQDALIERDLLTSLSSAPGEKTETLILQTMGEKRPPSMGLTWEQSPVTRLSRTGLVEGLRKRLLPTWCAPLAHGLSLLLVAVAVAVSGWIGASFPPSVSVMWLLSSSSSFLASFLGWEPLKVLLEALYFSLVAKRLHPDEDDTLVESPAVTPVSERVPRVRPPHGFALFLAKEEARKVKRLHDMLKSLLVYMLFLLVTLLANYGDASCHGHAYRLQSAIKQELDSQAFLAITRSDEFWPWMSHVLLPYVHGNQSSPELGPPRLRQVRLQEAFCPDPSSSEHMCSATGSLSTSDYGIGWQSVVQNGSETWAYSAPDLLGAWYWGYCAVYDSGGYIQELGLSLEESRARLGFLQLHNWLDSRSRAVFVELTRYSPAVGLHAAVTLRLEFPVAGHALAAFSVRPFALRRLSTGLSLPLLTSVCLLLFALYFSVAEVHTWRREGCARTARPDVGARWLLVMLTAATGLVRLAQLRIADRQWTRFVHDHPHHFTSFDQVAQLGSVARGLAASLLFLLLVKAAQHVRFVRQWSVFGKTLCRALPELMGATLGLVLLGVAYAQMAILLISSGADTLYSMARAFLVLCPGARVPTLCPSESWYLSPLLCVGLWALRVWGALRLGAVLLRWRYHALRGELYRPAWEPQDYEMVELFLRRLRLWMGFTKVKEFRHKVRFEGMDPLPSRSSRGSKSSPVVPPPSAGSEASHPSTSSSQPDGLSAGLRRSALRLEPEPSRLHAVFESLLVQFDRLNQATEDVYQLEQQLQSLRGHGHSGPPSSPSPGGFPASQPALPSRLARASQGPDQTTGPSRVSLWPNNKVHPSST
Calcium/calmodulin-dependent protein kinase type 1D (Homo sapiens), sequence (Q8IU85 whole entry, looked up): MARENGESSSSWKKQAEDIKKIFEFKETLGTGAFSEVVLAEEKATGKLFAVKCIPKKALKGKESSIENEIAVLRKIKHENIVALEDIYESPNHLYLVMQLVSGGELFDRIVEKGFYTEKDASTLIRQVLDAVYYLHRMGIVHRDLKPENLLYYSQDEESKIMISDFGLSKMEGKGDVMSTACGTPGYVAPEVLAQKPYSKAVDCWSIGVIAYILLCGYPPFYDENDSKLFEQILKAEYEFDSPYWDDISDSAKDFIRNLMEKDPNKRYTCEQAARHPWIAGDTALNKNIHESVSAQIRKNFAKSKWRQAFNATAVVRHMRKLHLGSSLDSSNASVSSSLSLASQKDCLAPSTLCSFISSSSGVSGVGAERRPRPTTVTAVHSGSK
Beta-1 adrenergic receptor, sequence (P08588 whole entry): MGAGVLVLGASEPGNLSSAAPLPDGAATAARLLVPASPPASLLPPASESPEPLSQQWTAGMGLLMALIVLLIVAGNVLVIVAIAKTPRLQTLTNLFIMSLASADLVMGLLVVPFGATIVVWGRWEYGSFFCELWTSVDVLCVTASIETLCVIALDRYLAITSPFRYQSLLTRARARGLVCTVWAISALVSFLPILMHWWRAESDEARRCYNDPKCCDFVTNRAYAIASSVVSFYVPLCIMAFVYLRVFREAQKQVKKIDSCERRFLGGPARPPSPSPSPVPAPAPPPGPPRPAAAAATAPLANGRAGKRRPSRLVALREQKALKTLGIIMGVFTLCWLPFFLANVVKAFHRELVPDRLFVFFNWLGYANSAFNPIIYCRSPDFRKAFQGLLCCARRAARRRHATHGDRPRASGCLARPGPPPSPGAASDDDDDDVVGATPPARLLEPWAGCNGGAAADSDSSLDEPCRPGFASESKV

NC(=O)c1cc(-c2ccnc(NC3CCCCC3)c2)nc(N2CCNCC2)c1
inhibition [1]: inactive
IC50 [2]: 0.001 µM
clearance [3]: 97 mL/min/kg
Vd [4]: 22 L/kg
half-life [5]: 3.8 h
inhibition [6]: 6%
inhibition [7]: -3%
IC50 [8]: 3 µM
IC50 [9]: 8.3 µM
AUC(0-t) at 8 h [10]: 25.8 µM·h
inhibition (Rattus norvegicus): inactive
inhibition (Pkd1 (Rattus norvegicus)): Active
concentration (Plasma): 230 nM

— ChEMBL document CHEMBL1212911, “Identification of potent and selective amidobipyridyl inhibitors of protein kinase D” (J Med Chem, 2010)
